ChEMBL document CHEMBL1123760, “Synthesis and oral antifungal activity of novel azolylpropanolones and related compounds” (1987)
≈ marks a conversion by molar mass, not a printed value.

What was measured:
Assay type in all cases: functional
[1] = tested on: Candida albicans; experiment: Minimum effective concentration for inhibition of pseudomycelium formation in Candida albicans; settings: Candida albicans; read-out: MEC
Outline: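 C. albicans KE-2 (clinical isolate) at a final 1 × 10^6 yeast cells/mL in EMEM with 20% calf serum; compounds diluted by the same microtiter system as for MICs. After incubation, wells were Giemsa-stained (5% in phosphate buffer) and read by microscope. MEC is the lowest concentration preventing typical pseudomycelium formation.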

[2] = tested on: Trichophyton benhamiae; experiment: In vitro antifungal activity against Trichophyton asteroides; settings: Trichophyton benhamiae; read-out: MIC
Outline: (§1)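 Broth microdilution MIC in Sabouraud's glucose broth; final inocula 1 × 10^5 cells/mL (yeast) or 1 × 10^5 conidia/mL (mold and dermatophyte).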

[3] = tested on: Candida albicans; experiment: In vitro antifungal activity against Candida albicans; settings: Candida albicans; read-out: MIC; outline: as §1
[4] = tested on: Aspergillus fumigatus; experiment: In vitro antifungal activity against Aspergillus fumigatus; settings: Aspergillus fumigatus; read-out: MIC; outline: as §1
[5] = tested on: Mus musculus; experiment: Ratio of in vivo number of survivors / total infected; set-up: reference not given here

SMILES | minimal effective concentration [1] | MIC [2] | MIC [3] | MIC [4] | No. of survivors [5]
O=C(c1ccccc1)C(O)(Cn1ccnc1)c1ccc(Cl)cc1Cl (stereo not given) | 0.63 µg/mL | 0.1 µg/mL (≈ 0.277 µM) | > 100 µg/mL | > 100 µg/mL | 0
O=C(c1ccc(Cl)cc1)C(O)(Cn1cncn1)c1ccc(Cl)cc1Cl (stereo not given) | 1.25 µg/mL | 0.1 µg/mL (≈ 0.252 µM) | > 100 µg/mL | > 100 µg/mL | 7
Cc1ccccc1C(=O)C(O)(Cn1cncn1)c1ccccc1C (stereo not given) | 5 µg/mL | 3.1 µg/mL (≈ 9.65 µM) | > 100 µg/mL | > 100 µg/mL | 0
OC(c1ccc(Cl)cc1Cl)C(O)(Cn1ccnc1)c1ccc(Cl)cc1Cl (stereo not given) | 1.25 µg/mL | 0.1 µg/mL (≈ 0.231 µM) | 50 µg/mL (≈ 116 µM) | 100 µg/mL (≈ 231 µM) | 3
O=C(c1ccc(Cl)cc1)C(O)(Cn1cncn1)C1CCCCC1 (stereo not given) | 0.08 µg/mL | 0.8 µg/mL (≈ 2.4 µM) | > 100 µg/mL | 50 µg/mL (≈ 150 µM) | 0
CCCC(=O)C(O)(Cn1cncn1)c1ccc(Cl)cc1 (stereo not given) | 0.08 µg/mL | 0.1 µg/mL (≈ 0.34 µM) | 100 µg/mL (≈ 340 µM) | 12.5 µg/mL (≈ 42.6 µM) | 0
O=C1O[C@H](c2ccc(Cl)cc2Cl)[C@@](Cn2cncn2)(c2ccc(Cl)cc2Cl)O1 | 0.16 µg/mL | 0.1 µg/mL (≈ 0.218 µM) | > 100 µg/mL | > 100 µg/mL | 0
OC(c1ccc(Cl)cc1Cl)C(O)(Cn1cncn1)c1ccc(Cl)cc1Cl (stereo not given) | 0.08 µg/mL | 0.1 µg/mL (≈ 0.231 µM) | 100 µg/mL (≈ 231 µM) | > 100 µg/mL | 6
CC(C)C(=O)C(O)(Cn1ccnc1)c1ccc(Cl)cc1 (stereo not given) | 0.08 µg/mL | 0.2 µg/mL (≈ 0.683 µM) | > 100 µg/mL | 25 µg/mL (≈ 85.4 µM) | 2
O=C(c1ccc(F)cc1)C(O)(Cn1cncn1)c1ccc(Cl)cc1Cl (stereo not given) | 1.25 µg/mL | 0.1 µg/mL (≈ 0.263 µM) | > 100 µg/mL | > 100 µg/mL | 2
O=C1O[C@H](c2ccc(F)cc2)[C@@](Cn2cncn2)(c2ccc(Cl)cc2Cl)O1 | 0.63 µg/mL | 0.1 µg/mL (≈ 0.245 µM) | 50 µg/mL (≈ 122 µM) | > 100 µg/mL | 7
CCCC(O)(c1ccc(F)cc1)C(O)(Cn1cncn1)c1ccc(Cl)cc1 (stereo not given) | 0.31 µg/mL | 0.2 µg/mL (≈ 0.513 µM) | > 100 µg/mL | > 100 µg/mL | 7
CCCCC(O)(Cn1cncn1)C(=O)c1ccc(Cl)cc1 (stereo not given) | 0.31 µg/mL | 0.2 µg/mL (≈ 0.65 µM) | 100 µg/mL (≈ 325 µM) | 100 µg/mL (≈ 325 µM) | 2
O=C(c1ccccc1)C(O)(Cn1cncn1)c1ccc(Cl)cc1Cl (stereo not given) | 1.25 µg/mL | 0.1 µg/mL (≈ 0.276 µM) | > 100 µg/mL | > 100 µg/mL | 7
O=C(c1ccc(Cl)cc1Cl)C(O)(Cn1ccnc1)c1ccc(Cl)cc1 (stereo not given) | 2.5 µg/mL | 0.1 µg/mL (≈ 0.253 µM) | 25 µg/mL (≈ 63.2 µM) | 25 µg/mL (≈ 63.2 µM) | 0
O=C(c1ccccc1Cl)C(O)(Cn1ccnc1)c1ccccc1Cl (stereo not given) | 2.5 µg/mL | 0.1 µg/mL (≈ 0.277 µM) | > 100 µg/mL | > 100 µg/mL | 2
CC(C)CC(=O)C(O)(Cn1cncn1)c1ccc(Cl)cc1Cl (stereo not given) | 0.02 µg/mL | 0.1 µg/mL (≈ 0.292 µM) | 100 µg/mL (≈ 292 µM) | 100 µg/mL (≈ 292 µM) | 0
CC(C)(C)C(=O)C(O)(Cn1cncn1)c1ccc(Cl)cc1Cl (stereo not given) | 0.04 µg/mL | 0.1 µg/mL (≈ 0.292 µM) | > 100 µg/mL | > 100 µg/mL | 7
O=C(c1ccc(Cl)cc1)C(O)(Cn1cncn1)C1CCCC1 (stereo not given) | 0.16 µg/mL | 0.1 µg/mL (≈ 0.313 µM) | 100 µg/mL (≈ 313 µM) | 50 µg/mL (≈ 156 µM) | 1
O=C(c1ccccc1Cl)C(O)(Cn1cncn1)c1ccc(F)cc1 (stereo not given) | 10 µg/mL | 0.4 µg/mL (≈ 1.16 µM) | 100 µg/mL (≈ 289 µM) | > 100 µg/mL | 0
CCCC(=O)C(O)(Cn1cncn1)c1ccc(Cl)cc1Cl (stereo not given) | 0.04 µg/mL | 0.1 µg/mL (≈ 0.305 µM) | 50 µg/mL (≈ 152 µM) | 50 µg/mL (≈ 152 µM) | 4
CCCCC(=O)C(O)(Cn1ccnc1)c1ccc(Cl)cc1Cl (stereo not given) | 0.04 µg/mL | 0.1 µg/mL (≈ 0.293 µM) | > 100 µg/mL | > 100 µg/mL | 0
CCC(=O)C(O)(Cn1cncn1)c1ccc(Cl)cc1Cl (stereo not given) | 0.04 µg/mL | 0.1 µg/mL (≈ 0.318 µM) | 100 µg/mL (≈ 318 µM) | 100 µg/mL (≈ 318 µM) | 2
O=C(c1ccc(Cl)cc1Cl)[C@@](O)(Cn1cncn1)c1ccc(Cl)cc1Cl | 1.25 µg/mL | 0.1 µg/mL (≈ 0.232 µM) | 50 µg/mL (≈ 116 µM) | > 100 µg/mL | 1

SMILES | minimal effective concentration [1] | MIC [2] | MIC [3] | MIC [4] | No. of survivors [5]
O=C(c1ccc(Cl)cc1Cl)[C@](O)(Cn1cncn1)c1ccc(Cl)cc1Cl | 0.08 µg/mL | 0.1 µg/mL (≈ 0.232 µM) | > 100 µg/mL | > 100 µg/mL | 8
O=S1O[C@H](c2ccc(Cl)cc2Cl)[C@](Cn2cncn2)(c2ccc(Cl)cc2)O1 (stereo not given in full) | 0.02 µg/mL | 0.1 µg/mL (≈ 0.225 µM) | 100 µg/mL (≈ 225 µM) | > 100 µg/mL | 7
CC(C)CC(=O)C(O)(Cn1cncn1)c1ccc(Cl)cc1 (stereo not given) | 0.04 µg/mL | 0.1 µg/mL (≈ 0.325 µM) | 100 µg/mL (≈ 325 µM) | 50 µg/mL (≈ 162 µM) | 0
O=C(c1ccccc1Cl)C(O)(Cn1cncn1)c1ccc(Cl)cc1 (stereo not given) | > 20 µg/mL | 0.4 µg/mL (≈ 1.1 µM) | > 100 µg/mL | > 100 µg/mL | 0
O=C(c1ccc(Cl)cc1)C(O)(Cn1ccnc1)c1ccc(Cl)cc1Cl (stereo not given) | 2.5 µg/mL | 0.1 µg/mL (≈ 0.253 µM) | > 100 µg/mL | > 100 µg/mL | 0
O=C(C1CCCC1)C(O)(Cn1cncn1)c1ccc(Cl)cc1Cl (stereo not given) | 0.02 µg/mL | 0.1 µg/mL (≈ 0.282 µM) | 50 µg/mL (≈ 141 µM) | > 100 µg/mL | 0
CC(C)C(=O)C(O)(Cn1ccnc1)c1ccc(Cl)cc1Cl (stereo not given) | 0.04 µg/mL | 0.1 µg/mL (≈ 0.306 µM) | > 100 µg/mL | > 100 µg/mL | 1
O=C(c1ccccc1Cl)C(O)(Cn1cncn1)c1ccc(Cl)cc1Cl (stereo not given) | 0.04 µg/mL | 0.1 µg/mL (≈ 0.252 µM) | > 100 µg/mL | > 100 µg/mL | 8
O=C(c1ccccc1)C(O)(Cn1cncn1)c1ccccc1 (stereo not given) | > 20 µg/mL | 12.5 µg/mL (≈ 42.6 µM) | > 100 µg/mL | > 100 µg/mL | 0
O=C(c1ccc(Cl)cc1Cl)C(O)(Cn1cncn1)c1ccccc1Cl (stereo not given) | 0.31 µg/mL | 0.1 µg/mL (≈ 0.252 µM) | 100 µg/mL (≈ 252 µM) | 100 µg/mL (≈ 252 µM) | 7
OC(c1ccccc1Cl)C(O)(Cn1cncn1)c1ccccc1Cl (stereo not given) | 0.08 µg/mL | 0.1 µg/mL (≈ 0.275 µM) | 100 µg/mL (≈ 275 µM) | 6.3 µg/mL (≈ 17.3 µM) | 2
O=C1O[C@H](c2ccccc2Cl)[C@@](Cn2cncn2)(c2ccccc2Cl)O1 | 0.31 µg/mL | 12.5 µg/mL (≈ 32 µM) | > 100 µg/mL | > 100 µg/mL | 0
CCCC(O)(Cn1cncn1)C(=O)c1ccc(Cl)cc1Cl (stereo not given) | 1.25 µg/mL | 0.4 µg/mL (≈ 1.22 µM) | > 100 µg/mL | 50 µg/mL (≈ 152 µM) | 1
CCCCC(=O)C(O)(Cn1cncn1)c1ccc(Cl)cc1Cl (stereo not given) | 0.04 µg/mL | 0.1 µg/mL (≈ 0.292 µM) | 50 µg/mL (≈ 146 µM) | > 100 µg/mL | 2
O=C1O[C@H](c2ccccc2)[C@@](Cn2cncn2)(c2ccc(Cl)cc2Cl)O1 | 0.16 µg/mL | 0.16 µg/mL (≈ 0.41 µM) | 100 µg/mL (≈ 256 µM) | > 100 µg/mL | 0
O=C1O[C@H](c2ccc(Cl)cc2Cl)[C@@](Cn2cncn2)(c2ccc(Cl)cc2)O1 | 0.63 µg/mL | 0.1 µg/mL (≈ 0.235 µM) | 50 µg/mL (≈ 118 µM) | > 100 µg/mL | 8
O=S1O[C@H](c2ccc(Cl)cc2Cl)[C@@](Cn2cncn2)(c2ccc(Cl)cc2)O1 (stereo not given in full) | 0.08 µg/mL | 0.1 µg/mL (≈ 0.225 µM) | 100 µg/mL (≈ 225 µM) | > 100 µg/mL | 5
Clc1ccc([C@@]2(Cn3cncn3)OC3(CCCCC3)O[C@@H]2c2ccc(Cl)cc2Cl)cc1 | 5 µg/mL | 0.1 µg/mL (≈ 0.209 µM) | > 100 µg/mL | > 100 µg/mL | 0
Cc1ccc(C(=O)C(O)(Cn2cncn2)c2ccccc2Cl)cc1 (stereo not given) | 2.5 µg/mL | 0.8 µg/mL (≈ 2.34 µM) | > 100 µg/mL | > 100 µg/mL | 1
CC(=O)C(O)(Cn1cncn1)c1ccc(Cl)cc1Cl (stereo not given) | 0.04 µg/mL | 0.2 µg/mL (≈ 0.666 µM) | > 100 µg/mL | 50 µg/mL (≈ 167 µM) | 2
O=C(c1ccc(Cl)cc1Cl)C(O)(Cn1ccnc1)c1ccc(Cl)cc1Cl (stereo not given) | 5 µg/mL | 0.1 µg/mL (≈ 0.232 µM) | 50 µg/mL (≈ 116 µM) | 25 µg/mL (≈ 58.1 µM) | 1
OC(c1ccccc1Cl)C(O)(Cn1cncn1)c1ccc(F)cc1 (stereo not given) | 10 µg/mL | 0.8 µg/mL (≈ 2.3 µM) | > 100 µg/mL | > 100 µg/mL | 0
Clc1ccc([C@@]2(Cn3cncn3)OCO[C@@H]2c2ccc(Cl)cc2Cl)cc1 | 0.31 µg/mL | 0.1 µg/mL (≈ 0.243 µM) | > 100 µg/mL | > 100 µg/mL | 0
